High-throughput results deposited in PubChem by Sanford-Burnham Center for Chemical Genomics.
APJ antag: blocks the human apelin receptor APJ | CHO-K1 APJ beta-arrestin complementation, luminescence | AID 2521 | 0.32% of 330,000 active | inhibition, % at 20 µM | P35414;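 active = inhibition above about 40% at 20 µM, limit read from the data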;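 note: cells challenged with 10 nM apelin-13 agonist together with compound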
APJ agonist: agonists of human APJ apelin receptor | P35414 | CHO-K1 APJ PathHunter beta-arrestin, luminescence; 0% DMSO wells, 100% apelin | activation, % at 20 µM | 0.11% of 330,000 active;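 active = activation more than six SD over the plate average, tested at 20 µM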
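system = engineered CHO-K1 APJ arrestin reporter cells | input = 1000 cells per well | timing = overnight seeding, 90 min compound at 25 °C, 1 h detection | measured by = enzyme-fragment complementation luminescence | read-out = beta-arrestin recruitment to APJ as agonist activity, luminescent signal | control set = negative DMSO alone, positive Apelin-13 at 10 nM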
EBI2 antag: EBI2 (human) antagonism. P32249. inhibition, % at 5 µM. AID 651636. EBI2 beta-arrestin recruitment, luminescence, 7a,25-OHC stimulated. 0.81% of 360,000 active; in the data active = inhibition above about 38%;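 note: enzyme fragment complementation signal reports receptor beta-arrestin coupling in cells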
CCR6 antag: blocks CCL20-driven beta-arrestin recruitment at human CCR6 | CHO-K1 CCR6 PathHunter beta-arrestin, luminescence, CCL20-stimulated | inhibition, % at 20 µM | 0.49% of 340,000 active | AID 493098;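 active = compounds whose inhibition of the agonist-driven luminescence signal at 20 µM reaches about 50%, limit read from the data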;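 note: cells stimulated with CCL20 at 14 nM final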
Target sequence (P51684 whole entry, looked up): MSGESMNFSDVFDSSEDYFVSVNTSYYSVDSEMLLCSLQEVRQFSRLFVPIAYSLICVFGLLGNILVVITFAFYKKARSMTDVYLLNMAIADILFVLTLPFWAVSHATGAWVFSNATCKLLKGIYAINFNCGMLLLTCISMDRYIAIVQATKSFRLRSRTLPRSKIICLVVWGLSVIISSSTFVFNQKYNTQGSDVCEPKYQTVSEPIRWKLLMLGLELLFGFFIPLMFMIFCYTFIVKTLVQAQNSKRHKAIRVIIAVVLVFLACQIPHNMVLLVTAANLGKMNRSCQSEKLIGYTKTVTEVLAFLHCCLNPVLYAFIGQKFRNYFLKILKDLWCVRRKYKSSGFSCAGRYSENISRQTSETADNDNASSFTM
CXCR6 inh: CXCR6 (human) receptor inhibition | CHO-K1 PathHunter CXCR6 beta-arrestin, luminescence | AID 602244 | 0.36% of 360,000 active | inhibition, % at 20 µM; in the data active = inhibition above about 34%, passing the limit was not always enough;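 note: antagonist mode with CXCL16 agonist at 10 nM final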
Target sequence (O00574 whole entry, looked up): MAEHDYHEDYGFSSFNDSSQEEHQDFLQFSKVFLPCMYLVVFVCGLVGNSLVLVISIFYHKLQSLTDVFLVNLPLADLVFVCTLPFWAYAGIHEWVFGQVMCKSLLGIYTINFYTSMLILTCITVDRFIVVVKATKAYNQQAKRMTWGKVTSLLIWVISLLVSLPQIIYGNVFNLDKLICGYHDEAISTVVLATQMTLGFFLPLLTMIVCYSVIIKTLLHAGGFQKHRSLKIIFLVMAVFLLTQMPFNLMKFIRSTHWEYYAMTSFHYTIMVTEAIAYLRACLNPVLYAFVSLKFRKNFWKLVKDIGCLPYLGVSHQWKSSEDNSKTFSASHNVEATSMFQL
APJ antag conf: APJ receptor antagonism confirmation. 66% of 950 active. inhibition, % at 20 µM. shares compounds with APJ antag. APJ beta-arrestin recruitment, luminescence, antagonist mode; in the data active = inhibition above about 50%
Each line names hits and unclear results; the compound was inactive in the other large screens (follow-up assays come after a bar, where shown). Shown are actives, neighbours in structure and some others; about 1.5% of the full set was active somewhere.

CCC(=O)N1CCN(c2ccc(NC(=O)COc3ccccc3Cl)cc2)CC1	none
CCN(CC)C(=O)c1cccc(-c2csc(C(C)(O)c3ccc(F)c(F)c3)n2)c1 (stereo not drawn)	none (no result: APJ antag, APJ agonist, CCR6 antag)
Cc1ccc(SCCCCN2C(=O)NC(C)(C)C2=O)cc1	none
Cc1cccn2c(=O)c3cc(C(=O)NC4CCCCC4)c(=N)n(Cc4ccccc4)c3nc12	APJ antag 52 | APJ antag conf inactive
CCOC(=S)SCC(=O)Nc1nc(-c2ccccc2)cs1	none
O=C(CCC(=O)c1cccs1)OCC(=O)c1ccc(Cl)s1	APJ antag 41.1 | APJ antag conf inactive
O=c1[nH]c(-c2ccccc2)ncc1Oc1ccccc1	none
Cc1ccc(C(=O)COC(=O)CN2C(=O)C3C4CCC(C4)C3C2=O)cc1[N+](=O)[O-] (stereo not drawn)	APJ antag 49 | APJ antag conf inactive
Cc1ccccc1-c1nnc(-c2ccc(Br)cc2)o1	none
C/C(=N\NC(=S)Nc1cccc(C)c1)c1ccccc1	APJ antag 44, CCR6 antag 53 | APJ antag conf 91
C[C@]12c3[nH]c4ccc(Cl)cc4c3CCN1C(=O)[C@@H](CC(=O)NCc1ccco1)C[C@@H]2C(=O)N1CCCCC1	none (no result: APJ antag, APJ agonist)
CCCN(CC(=O)Nc1cc(Cl)ccc1Cl)C(=O)c1ccccn1	none
O=C(CCSc1ccc(Cl)cc1)NC1CCCCC1	none
CN(C)CCNC(=O)c1ccc2c(c1)N(Cc1ccc(F)cc1)CCS2	APJ antag 52.4 | APJ antag conf inactive
COc1ccc(N(CC(=O)NC2CCCC2)C(=O)c2ccc(C)s2)cc1OC	none
Cc1cc(C)n(CCc2nc(-c3ccco3)cs2)n1	APJ antag 56 | APJ antag conf inactive
CCC1=NN(C(=O)c2ccc(Cl)cc2)C(O)(c2ccccc2)C1 (stereo not drawn)	APJ antag 41 | APJ antag conf inactive
Cc1ccc(S(=O)(=O)N2CCOCC2)cc1NC(=O)COC(=O)C1=COCCO1	none
O=C(NN1C(=O)/C(=C/c2ccc(O)c(O)c2)SC1=S)c1ccccc1	APJ antag 48, CCR6 antag 64, CXCR6 inh 52 | APJ antag conf 106
CCN1/C(=C/C=C/c2sc3ccccc3[n+]2CC)Sc2ccccc21	APJ antag 49 | APJ antag conf 121
N#CC(c1ccccc1)c1ccc2c(C(F)(F)F)cc(C(F)(F)F)nc2n1 (stereo not drawn)	APJ antag 41.7, CCR6 antag 53.1 | APJ antag conf 87.8
COc1ccc(NC(=O)C2(C)CCN2C(=O)c2ccc(C(C)(C)C)cc2)cc1OC (stereo not drawn)	none (no result: APJ antag, APJ agonist, CCR6 antag)
COc1cc2c(cc1NC(=S)NC(=O)/C=C/c1ccc(OC)c(OC)c1)oc1ccccc12	none (no result: APJ antag, APJ agonist)
O=C1OCC(CO)(CO)N=C1NNc1cc(Cl)ccc1Cl	APJ antag 69.8 | APJ antag conf 74.1
O=C(c1cccs1)c1cn(CC(=O)N2CCc3ccccc3C2)c2ccccc12	APJ antag 43 | APJ antag conf inactive
Cc1ccc(NC(=O)CN2C(=O)N/C(=C/c3ccc(C)o3)C2=O)cc1	APJ antag 42 | APJ antag conf inactive
O=C(COc1ccc2ccccc2c1Br)N1CCCCC1	none
O=C(C(=O)N1CCN(c2ccccc2)CC1)c1ccco1	none (no result: APJ antag, APJ agonist, CCR6 antag, CXCR6 inh)
COc1ccc(/C=C/C(=O)Nc2ccc(C(N)=O)cc2)cc1OC	none
CC(c1ccccc1)N1C(=O)OC(C)(C)C1(C)O (stereo not drawn)	APJ antag 72 | APJ antag conf inactive
Cc1ccc([N+](=O)[O-])c(NC(=O)COC(=O)C2CC3CCCC(C2)C3=O)c1C (stereo not drawn)	none
C=CCSC(=S)Nc1c(C)n(C)n(-c2ccccc2)c1=O	APJ antag 47 | APJ antag conf inactive
Oc1c(C(c2ccccc2Cl)N2CCCC2)ccc2cccnc12 (stereo not drawn)	APJ antag 56, EBI2 antag 51 | APJ antag conf 56
Cn1c(=O)[nH]c(=O)c2c1nc(N1CCNCC1)n2Cc1cccc2ccccc12	APJ antag 41, CCR6 antag 54, CXCR6 inh 45 | APJ antag conf 92
CN(C(=O)c1cccc(NC(=O)Cc2ccc(NC(=O)C3CCN(S(=O)(=O)c4cccc([N+](=O)[O-])c4)CC3)cc2)c1)C1CCCC1	none (no result: APJ antag, APJ agonist)
COc1cc([N+](=O)[O-])ccc1NC(=S)NNC(=O)CCC(=O)Nc1ccccc1Cl	APJ antag 44.5 | APJ antag conf 50.9
Cc1ccc(C)c2nc3sc(C(=O)N4CCCc5ccccc54)c(N)c3cc12	APJ antag 59.0, EBI2 antag 74.7 | APJ antag conf 57.5
N#CC(C#N)=CC1=C2OC(c3ccccc3)=CC(c3ccccc3)=C2CCC1	APJ antag 41 | APJ antag conf 59
COc1ccc(CCNC(=O)c2ccc([N+](=O)[O-])cc2)cc1	none
O=C(CSc1nnc2c(n1)[nH]c1ccccc12)Nc1ccc(S(=O)(=O)Nc2ncccn2)cc1	none (no result: APJ antag, APJ agonist)
Cc1cc(C)nc(NS(=O)(=O)c2ccc(NC(=S)NC(=O)C3CCCC3)cc2)n1	APJ antag 43 | APJ antag conf inactive
O=C(c1ccc(-c2ccccc2)cc1)N1CCN(c2ccccc2)CC1	none
O=C1CCN(Cc2ccc(Br)cc2)CCN1[C@H](CO)Cc1ccccc1	APJ antag 45 | APJ antag conf inactive
O=C(c1ccc2c(c1)OCO2)N1CCN(c2ccc(C(F)(F)F)cn2)CC1	none
CCOC(CNC(=O)c1cccn2c(=O)c3cc(Cl)ccc3nc12)OCC	APJ antag 50 | APJ antag conf inactive
CCOC(=O)c1nn(-c2ccccc2)c2nnc(Cc3ccccc3)c(=O)n12	none
Cc1ccccc1NC(=O)c1ccc(Nc2c([N+](=O)[O-])cc([N+](=O)[O-])c3ccccc23)cc1	APJ antag 57, CCR6 antag 60, CXCR6 inh 42 | APJ antag conf 90
CCCCCCSc1ccc(-c2nc3cc(C)ccn3c2NC2CCCCC2)cc1	none
O=C(Nc1nc(-c2cccs2)cs1)c1cccc(S(=O)(=O)N2CCCCCC2)c1	none
CC(C)c1cc(C(=O)N2CCN(C(c3ccccc3)c3ccccc3)CC2)no1	none
COc1cc(/C=C2\SC(=S)N(NC(=O)c3cccnc3)C2=O)ccc1O	APJ antag 42 | APJ antag conf 95
Cc1ccc2cccc(N)c2n1	APJ antag 41 | APJ antag conf inactive
O=[N+]([O-])c1cnc(Sc2ccncn2)s1	APJ antag 55, CCR6 antag 80, CXCR6 inh 75 | APJ antag conf 67
CC(C)(C)NC(=O)CSc1nnc(C2CC2)n1-c1ccccc1	none
CCNC(=O)C1CCCN(C(=O)Cc2ccc3ccccc3c2)CC1 (stereo not drawn)	none (no result: APJ antag, APJ agonist, CCR6 antag)
N#C/C(=C\c1c(Oc2ccc(Cl)cc2)nc2ccccn2c1=O)C(=O)NC1CCS(=O)(=O)C1 (stereo not drawn)	none
